Results from ChEMBL document CHEMBL3112517, “Identification of dihydrostilbenes in Pholidota chinensis as a new scaffold for GABAA receptor modulators” (Bioorg Med Chem, 2014).

Tests used:
[1] = (§1) Potency index, ratio of compound activity for modulation of rat GABAA alpha1beta2gamma2S receptor assessed as EC3 to 10 GABA-induced chloride ion current to midazolam activity for modulation of GABAA alpha1beta2gamma2S receptor (unknown origin) assessed as potentiation of EC5 to 10 GABA-induced chloride ion current
[2] = as §1, with “clotiazepam” for “midazolam”
[3] = target: GABA-A receptor; alpha-1/beta-3/gamma-2 (Homo sapiens) (UniProt P14867+P18507+P28472); assay: Modulation of GABAA alpha1beta3gamma2S receptor (unknown origin) expressed in Xenopus laevis oocytes assessed as potentiation of EC3 to 10 GABA-induced chloride ion current at holding potential -70 mV 1 to 300 uM by two-microelectrode voltage clamp assay relative to GABA-treated control; format: cell-based
[4] = species: Homo sapiens; assay: Modulation of GABAA alpha1beta1gamma2S receptor (unknown origin) expressed in Xenopus laevis oocytes assessed as potentiation of EC3 to 10 GABA-induced chloride ion current at holding potential -70 mV at 1 to 300 uM by two-microelectrode voltage clamp assay relative to GABA-treated control; format: cell-based
[5] = species: Homo sapiens; assay: Modulation of GABAA alpha4beta2gamma2S receptor (unknown origin) expressed in Xenopus laevis oocytes assessed as potentiation of EC3 to 10 GABA-induced chloride ion current at holding potential -70 mV at 1 to 300 uM by two-microelectrode voltage clamp assay relative to GABA-treated control; format: cell-based
[6] = target: GABA A receptor alpha-3/beta-2/gamma-2 (Homo sapiens) (UniProt P47870+P18507+P34903); assay: Modulation of GABAA alpha3beta2gamma2S receptor (unknown origin) expressed in Xenopus laevis oocytes assessed as potentiation of EC3 to 10 GABA-induced chloride ion current at holding potential -70 mV at 1 to 300 uM by two-microelectrode voltage clamp assay relative to GABA-treated control; format: cell-based
[7] = target: T1, GABA-A receptor; alpha-1/beta-3/gamma-2 (Homo sapiens, UniProt P14867+P18507+P28472); assay: Modulation of GABAA alpha1beta3gamma2S receptor (unknown origin) expressed in Xenopus laevis oocytes assessed as potentiation of EC3 to 10 GABA-induced chloride ion current at holding potential -70 mV by two-microelectrode voltage clamp assay; format: cell-based
T1 sequence (P14867 whole entry): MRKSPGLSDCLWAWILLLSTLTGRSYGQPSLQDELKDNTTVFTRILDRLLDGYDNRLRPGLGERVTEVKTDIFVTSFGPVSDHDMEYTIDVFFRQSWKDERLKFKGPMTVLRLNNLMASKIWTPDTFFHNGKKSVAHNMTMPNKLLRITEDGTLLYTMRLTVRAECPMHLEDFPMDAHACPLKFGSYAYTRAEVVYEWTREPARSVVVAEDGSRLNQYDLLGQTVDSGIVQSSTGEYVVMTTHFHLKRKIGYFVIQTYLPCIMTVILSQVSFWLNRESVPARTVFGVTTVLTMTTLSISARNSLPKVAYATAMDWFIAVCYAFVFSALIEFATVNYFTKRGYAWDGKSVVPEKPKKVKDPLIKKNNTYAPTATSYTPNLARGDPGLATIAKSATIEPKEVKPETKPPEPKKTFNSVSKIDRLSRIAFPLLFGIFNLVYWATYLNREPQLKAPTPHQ
T1 sequence (P18507 whole entry): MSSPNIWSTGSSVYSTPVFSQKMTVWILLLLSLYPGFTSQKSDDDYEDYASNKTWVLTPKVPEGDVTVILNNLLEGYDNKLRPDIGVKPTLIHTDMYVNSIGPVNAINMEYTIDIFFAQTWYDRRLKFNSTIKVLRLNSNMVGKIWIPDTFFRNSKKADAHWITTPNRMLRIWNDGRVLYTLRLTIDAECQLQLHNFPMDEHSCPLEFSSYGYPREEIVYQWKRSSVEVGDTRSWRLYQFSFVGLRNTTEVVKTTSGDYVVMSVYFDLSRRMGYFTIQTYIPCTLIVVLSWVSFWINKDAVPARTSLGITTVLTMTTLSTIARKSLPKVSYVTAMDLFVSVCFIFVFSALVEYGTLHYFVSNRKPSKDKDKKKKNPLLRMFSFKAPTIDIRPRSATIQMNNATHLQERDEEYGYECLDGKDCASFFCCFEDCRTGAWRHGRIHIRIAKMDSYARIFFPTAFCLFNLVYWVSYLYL
T1 sequence (P28472 whole entry): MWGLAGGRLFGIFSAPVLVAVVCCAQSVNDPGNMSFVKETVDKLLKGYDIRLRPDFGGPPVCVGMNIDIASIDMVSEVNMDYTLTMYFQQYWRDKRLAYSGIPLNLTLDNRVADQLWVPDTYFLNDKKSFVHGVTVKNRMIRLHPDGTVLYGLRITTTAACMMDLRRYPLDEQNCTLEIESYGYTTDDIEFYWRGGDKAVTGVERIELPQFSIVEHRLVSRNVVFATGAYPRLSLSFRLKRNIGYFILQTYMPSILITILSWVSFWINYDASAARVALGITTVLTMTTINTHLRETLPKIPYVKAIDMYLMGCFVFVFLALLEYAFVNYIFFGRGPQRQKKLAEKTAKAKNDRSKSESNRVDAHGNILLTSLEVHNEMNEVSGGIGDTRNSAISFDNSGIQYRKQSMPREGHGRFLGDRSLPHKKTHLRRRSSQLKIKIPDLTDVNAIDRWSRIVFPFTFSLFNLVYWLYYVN

[8] = Modulation of GABAA alpha1beta1gamma2S receptor (unknown origin) expressed in Xenopus laevis oocytes assessed as potentiation of EC3 to 10 GABA-induced chloride ion current at holding potential -70 mV by two-microelectrode voltage clamp assay; format: cell-based; details: Homo sapiens
[9] = Modulation of GABAA alpha5beta2gamma2S receptor (unknown origin) expressed in Xenopus laevis oocytes assessed as potentiation of EC3 to 10 GABA-induced chloride ion current at holding potential -70 mV by two-microelectrode voltage clamp assay; format: cell-based; details: Homo sapiens
[10] = Modulation of GABAA alpha4beta2gamma2S receptor (unknown origin) expressed in Xenopus laevis oocytes assessed as potentiation of EC3 to 10 GABA-induced chloride ion current at holding potential -70 mV by two-microelectrode voltage clamp assay; format: cell-based; details: Homo sapiens
[11] = species: Rattus norvegicus; assay: Allosteric modulation of rat GABAA alpha1beta2gamma2S receptor expressed in Xenopus laevis oocytes assessed as potentiation of EC3 to 10 GABA-induced chloride ion current at holding potential -70 mV at 1 to 300 uM by two-microelectrode voltage clamp assay relative to GABA-treated control; format: cell-based
Method in brief: (§2)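 Stage V–VI Xenopus laevis oocytes were injected with 50 nL of rat α1, β2 and γ2S cRNA mixed 1:1:10 (about 300–3000 pg/nL per subunit), stored at 18 °C in ND96, and recorded on days 1–5. Two-electrode clamp was at −70 mV in pH 7.4 HEPES bath. Compound was applied by fast perfusion with GABA EC3–10, in 1% DMSO final. Enhancement = I(GABA+Comp)/IGABA − 1.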

[12] = (§3) Allosteric modulation of rat GABAA alpha1beta2gamma2S receptor expressed in Xenopus laevis oocytes assessed as potentiation of EC3 to 10 GABA-induced chloride ion current at holding potential -70 mV by two-microelectrode voltage clamp assay; format: cell-based; method in brief: as §2
[13] = species: Rattus norvegicus; assay: as §3; format: cell-based; method in brief: as §2

Ratio [1]: 4
Ratio [2]: 4
Imax [3]: 1250%
Imax [4]: 1250%
Imax [5]: 1590%
Imax [6]: 1690%
EC50 [7]: 67.2 µM
EC50 [8]: 66.7 µM
EC50 [9]: 46.7 µM
EC50 [10]: 26.2 µM
Imax [11]: 1510%
EC50 [12]: 52.5 µM
Activity [13]: Dose-dependent effect
SMILES: COc1cc(O)cc(CCc2cccc(O)c2)c1 [BATATASIN III]
